Test [1] addresses T1, NAD-dependent protein deacylase sirtuin-6 (Homo sapiens, UniProt Q8N6T7). Briefly: Inhibition of SIRT6 (unknown origin) at 200 uM by fluorescence-based assay.
For test [2], the species on record is Homo sapiens. The experiment in a line: Selectivity ratio of IC50 for SIRT2 (unknown origin) to IC50 for SIRT6 (unknown origin). Summed up:
(§1)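 Deacetylase activity measured with commercial fluorescence-based SIRT1, SIRT2 or SIRT6 kits per manufacturer's instructions. Compounds from 50 mM DMSO stocks, tested from 8 μM to 5 mM. IC50 derived by logarithmic nonlinear regression. Three independent determinations per compound.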

Test [3] concerns the target T2, NAD-dependent protein deacetylase sirtuin-2 (Homo sapiens, UniProt Q8IXJ6).
T2 sequence (Q8IXJ6 whole entry): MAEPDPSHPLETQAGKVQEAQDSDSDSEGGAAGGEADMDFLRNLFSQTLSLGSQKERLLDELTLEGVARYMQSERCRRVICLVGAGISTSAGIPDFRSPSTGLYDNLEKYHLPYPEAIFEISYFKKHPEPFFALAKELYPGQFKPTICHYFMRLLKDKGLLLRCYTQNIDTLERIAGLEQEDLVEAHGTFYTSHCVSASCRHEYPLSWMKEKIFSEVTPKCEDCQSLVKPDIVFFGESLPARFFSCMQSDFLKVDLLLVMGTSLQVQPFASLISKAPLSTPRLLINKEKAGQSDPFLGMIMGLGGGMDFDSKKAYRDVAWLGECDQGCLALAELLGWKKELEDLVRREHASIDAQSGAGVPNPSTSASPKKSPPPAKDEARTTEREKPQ
The experiment in a line: Inhibition of SIRT2 (unknown origin). A digest of the protocol:
as §1

The target in test [4] is T3, NAD-dependent protein deacetylase sirtuin-1 (Homo sapiens, UniProt Q96EB6).
T3 sequence (Q96EB6 whole entry): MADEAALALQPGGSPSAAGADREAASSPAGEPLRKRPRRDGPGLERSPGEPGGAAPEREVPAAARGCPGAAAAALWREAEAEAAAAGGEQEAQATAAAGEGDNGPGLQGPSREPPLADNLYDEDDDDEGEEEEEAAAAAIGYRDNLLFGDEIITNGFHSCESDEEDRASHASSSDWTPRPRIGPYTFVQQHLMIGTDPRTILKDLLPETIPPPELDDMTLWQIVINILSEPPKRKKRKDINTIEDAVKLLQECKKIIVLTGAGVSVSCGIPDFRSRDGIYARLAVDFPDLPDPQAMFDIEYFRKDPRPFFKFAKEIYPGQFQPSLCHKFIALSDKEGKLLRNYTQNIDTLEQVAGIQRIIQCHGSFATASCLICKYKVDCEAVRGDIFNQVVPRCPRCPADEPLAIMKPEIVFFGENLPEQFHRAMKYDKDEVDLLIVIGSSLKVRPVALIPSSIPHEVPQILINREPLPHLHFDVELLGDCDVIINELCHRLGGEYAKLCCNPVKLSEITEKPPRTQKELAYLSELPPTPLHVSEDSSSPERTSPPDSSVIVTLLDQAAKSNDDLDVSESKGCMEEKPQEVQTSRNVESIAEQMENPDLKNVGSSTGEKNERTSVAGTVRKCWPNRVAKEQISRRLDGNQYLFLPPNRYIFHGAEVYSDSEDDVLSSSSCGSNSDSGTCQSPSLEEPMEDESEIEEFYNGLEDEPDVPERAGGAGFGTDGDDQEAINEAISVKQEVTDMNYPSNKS
Briefly: Inhibition of SIRT1 (unknown origin). A digest of the protocol:
as §1

The species named for test [5] is Homo sapiens. The experiment in a line: Selectivity ratio of IC50 for SIRT1 (unknown origin) to IC50 for SIRT6 (unknown origin). Summed up:
as §1

In test [6] the target is T1, NAD-dependent protein deacylase sirtuin-6. The experiment in a line: Inhibition of SIRT6 (unknown origin). A digest of the protocol:
as §1

In test [7] the test system is BXPC-3. Briefly: Increase in GLUT1 expression in human BxPC3 cells at 12.5 to 200 uM after 24 hrs by Western blotting analysis. The class given is functional, cell-based. Summed up:
(§2)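 BxPC-3 cells plated 4 × 10^5 per well and allowed to adhere 24 h. Treated either 24 h at the stated concentrations or for a time course at 200 μM. Lysed in Tris-HCl pH 7.5/NaCl/NP40 buffer. 30 μg protein run on 15% SDS-PAGE and transferred to PVDF. GLUT-1 and γ-tubulin detected by immunoblotting with ECL.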
On the technique in general: Immunoblotting shows a protein as a band on a membrane.

The subject of test [8] is BXPC-3. The experiment in a line: Increase in [14C]-2-deoxy-D-glucose uptake in human BxPC3 cells at 200 uM after 18 hrs by scintillation counting analysis relative to control. The class given is functional. Summed up:
(§3)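 Human BxPC-3 or rat L6 cells (6 × 10^5/well) treated in triplicate for 18 h with 200 μM (final) compound in complete medium. Uptake measured with 0.5 mM 2-deoxy-D-glucose/[14C]-2-deoxy-D-glucose (0.5 μCi/well) in KRH buffer for 5 min at 37 °C. Cells lysed in 0.1% SDS for scintillation counting. Uptake in presence of cytochalasin B plus phloretin subtracted. Expressed relative to untreated.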

The next test deals with L6. Briefly: Increase in [14C]-2-deoxy-D-glucose uptake in rat L6 cells at 200 uM after 18 hrs by scintillation counting analysis relative to control. In kind it is functional. Summed up:
as §3

The test system of test [9] is BXPC-3. The experiment in a line: Inhibition of PMA-induced TNF-alpha secretion in human BxPC3 cells at 100 uM incubated for overnight prior to stimulation of PMA for 24 hrs by ELISA. In kind it is functional. As to conditions: BXPC-3, 24 h. A digest of the protocol: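 BxPC-3 cells (3 × 10^5/well) allowed to adhere 24 h, then incubated overnight with 100 μM compound or vehicle. Stimulated 24 h with 25 ng/mL PMA. TNF-α in supernatants measured by DuoSet ELISA. Expressed as % inhibition.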
(In general: ELISA stands for enzyme-linked immunosorbent assay.)

For test [10], the system named is BXPC-3. The experiment in a line: Increase in GLUT1 expression in human BxPC3 cell surface at 100 uM after 24 hrs by flow cytometry. The class given is functional, cell-based. A digest of the protocol:
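BxPC-3 cells plated 4 × 10^5 per well, allowed to adhere 24 h, then exposed 24 h to 100 μM compound or DMSO vehicle. Cells trypsinized, fixed 10 min in 100% methanol at −20 °C, stained with anti-GLUT-1 antibody then anti-mouse IgG2a (each 30 min, 4 °C). Analysed by flow cytometry, 10.000 events/sample.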
(In general: Flow cytometry measures light scatter and fluorescence of single cells or particles in a stream.)

The target in test [11] is T1, NAD-dependent protein deacylase sirtuin-6. Briefly: Inhibition of SIRT6 in human BxPC3 cells assessed as increase in H3K9 acetylation at 100 uM after >18 hrs by immunoblot analysis. As to conditions: BXPC-3. In kind it is cell-based. Summed up: (§4)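 BxPC-3 cells plated 4 × 10^5 per well, adhered 24 h, then given 100 μM compound or matching DMSO (final DMSO 2–6‰) for varying times. Lysates (30 μg) resolved on 15% SDS-PAGE and immunoblotted for acetyl-H3K9 and total H3 with ECL. Acetyl-H3K9 normalized to total H3 and expressed as % versus vehicle-treated cells.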

Test [12] shares this target. Briefly: Inhibition of SIRT6 in human BxPC3 cells assessed as increase in H3K9 acetylation at 100 uM after 18 hrs by immunoblot analysis. As to conditions: BXPC-3. The class given is cell-based. Summed up: as §4
In test [13] the test system is BXPC-3. The experiment in a line: Increase in GLUT1 expression in human BxPC3 cells at 200 uM after 6 hrs by Western blotting analysis. The class given is functional, cell-based. A digest of the protocol:
as §2

Activity calls are given as the source filed them. The rule behind the calls is not given here.

T1 sequence (Q8N6T7 whole entry): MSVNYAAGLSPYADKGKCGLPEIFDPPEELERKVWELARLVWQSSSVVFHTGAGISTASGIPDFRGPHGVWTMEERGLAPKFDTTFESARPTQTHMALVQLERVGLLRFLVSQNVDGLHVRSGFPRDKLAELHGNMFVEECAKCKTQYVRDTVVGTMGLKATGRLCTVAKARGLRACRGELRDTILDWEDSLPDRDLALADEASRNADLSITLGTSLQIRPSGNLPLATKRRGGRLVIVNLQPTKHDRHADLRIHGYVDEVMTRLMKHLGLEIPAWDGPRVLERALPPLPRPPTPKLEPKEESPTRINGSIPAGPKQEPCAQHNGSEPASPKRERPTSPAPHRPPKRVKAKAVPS

In the case of `O=C(CSc1nc[nH]n1)CSc1nc[nH]n1`, in test [1], the inhibition entry is “inactive”.
The same measure, in the same setting: with `CCOc1ccc(NC2SC(=O)NC2=O)cc1` (stereo unspecified) the entry was “inactive”.
`O=C(NCc1nc(-c2cccnc2)n[nH]1)c1cnccn1`: the Ratio IC50 came out at 1.71 in the test listed under Homo sapiens [2] and 1.1 in the test listed under Homo sapiens [5]. Moreover, in [1], the inhibition was 12%. The IC50 in test [3] stood at 2290 µM; in [4], 1470 µM; in [6] it was 1340 µM.
Regarding `O=c1cc(-c2ccccc2)[nH]c(=O)[nH]1`, in test [1], the inhibition entry was “inactive”.
The same measure, in the same setting: with `Cc1nc(=O)c2c([nH]1)CC1CCC(C2)N1Cc1ccc2c(c1)CC(C)O2` (stereo unspecified) the entry was “inactive”; with `COc1ccc(OCC(O)Cn2c(NCCc3ccccc3)nc3c2c(=O)[nH]c(=O)n3C)cc1` (stereo unspecified), “inactive”.
As to `O=C(Nc1ccc(O)c(C(=O)O)c1)c1cccc(NC(=O)c2ccco2)c1`, the result in the test with BXPC-3 [7] and with BXPC-3 [10] was Active. For the same compound, the Ratio IC50 was found to be 8.44 in the test filed under Homo sapiens [2] and 17.7 in the test filed under Homo sapiens [5]. Also, the entries for the “fold change (FC)” value in the test with BXPC-3 [8] and in the test on L6 were 1.11 and 1.2, respectively. The IC50 in [3] was 751 µM; in [4], 1580 µM; in test [6] it was 89 µM. In the test with BXPC-3 [9], this compound showed an inhibition at 100 µM of 50%.
With `O=C(CSCc1ccc(Cl)c(Cl)c1)Nc1cnc(O)nc1O`, the inhibition result in test [1] is “inactive”.
The same measure, in the same setting: with `NC(=O)c1ccc[n+](CCCCCC[n+]2cccc(C(N)=O)c2)c1` the entry was “inactive”.
Take `O=c1[nH]c(=O)c2cc(S(=O)(=O)Nc3ccc(Oc4cccnc4)cc3)ccc2[nH]1`: the outcome in the test with BXPC-3 [7] and in the test on BXPC-3 [10] was Active. Moreover, the inhibition result in test [11] is “inactive”. Also, the Ratio IC50 is 1.07 in the test filed under Homo sapiens [2] and 2.96 in the test listed under Homo sapiens [5]. Also, in test [1], the inhibition turned out to be 100%. The “fold change (FC)” value came to 1.3 in the test with BXPC-3 [8] and 1.98 in the test with L6. In addition, the 50% inhibitory concentration (IC50) in [3] came to 114 µM; in [4], 314 µM; in test [6] it was 106 µM. The compound further displayed an inhibition at 100 µM with BXPC-3 [9] of 73%. For the same compound, the inhibition entry in [12] was “Active”.
`O=C(Nc1ccc(NS(=O)(=O)c2ccc(Oc3ccc([N+](=O)[O-])cc3)cc2)cc1)c1ccccc1`: the inhibition result in test [1] was “inactive”.
On to `O=C1NC(=O)C2(CCCCCC2)N1`, for which the inhibition entry in test [1] was “inactive”.
On the same count and under the same terms, for `CC1(CCC(=O)O)NC(=O)NC1=O` (stereo unspecified) the value was “inactive”.
As to `N=C(Nc1ccccc1)SC1CC(=O)N(c2ccc(C(=O)O)cc2)C1=O` (racemic), the result in the test with BXPC-3 [13] was Active. Besides, the inhibition result in test [11] was “inactive”. The Ratio IC50 in the test listed under Homo sapiens [2] was 9.63; in the test filed under Homo sapiens [5], 19.1. The compound also gave an inhibition in [1] of 66%. Also, the “fold change (FC)” value with BXPC-3 [8] is given as 3.09; in the test on L6, 1.55. In addition, the IC50 in test [3] amounted to 1740 µM; in test [4], 3470 µM; in test [6] it was 181 µM. The compound also had an inhibition at 100 µM with BXPC-3 [9] of 53%. Also, the inhibition result in [12] is “Active”.

What is called inhibition is how much of the control response was suppressed. In general, IC50 refers to the concentration that gives 50% inhibition.
